The record followed here is ChEMBL document CHEMBL1143007, “Synthesis and evaluation of 4/5-hydroxy-2,3-diaryl(substituted)-cyclopent-2-en-1-ones as cis-restricted analogues of combretastatin A-4 as novel anticancer agents” (J Med Chem, 2007).

≈ marks a conversion by molar mass, not a printed value. Calls of active or inactive are those of the source. The rule behind the calls is not given here.

The nature of series [1]: Mean residence time in iv dosed Swiss Albino mouse plasma. The class given is ADME, organism-based. An outline of the steps:
(§1)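 Swiss albino mice (6-8 weeks, ~25 g) dosed intravenously with compound in a cosolvent formulation diluted in 5% dextrose. Blood drawn by orbital bleed under mild ether at 3, 10, 30 min, 1, 2, 4, 6, 8 and 24 h into EDTA, with no more than five bleeds per mouse. Plasma was solvent-extracted and measured by C18 HPLC against an internal standard and a standard curve. Results are mean ± SD, n = 3.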

Series [2] has as its system ECV-304. The series can be described thus: Apoptosis in strongly adherent human ECV304 cells at 1000 nM assessed as DNA fragmentation. The class given is functional, cell-based. In short, it runs like this: (§2)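 ECV304 plated at 2 × 10⁶ cells per 90 mm dish in DMEM with 10% FCS, allowed 5-6 h to reattach, then exposed to 10 nM-1 µM for 24 h in fresh medium; 100 nM positive control. Strongly and loosely adherent cells harvested separately and lysed (1 mM Tris-Cl, 20 mM EDTA pH 8, 1% NP-40).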

Series [3] in a line: Aqueous solubility in phosphate buffer at pH 7.4.
Series [4] concerns ECV-304. The series can be described thus: Apoptosis in loosely adherent human ECV304 cells assessed as DNA fragmentation. Type of series: functional, cell-based. In short, it runs like this:
as §2

Series [5] in a line: Cytotoxicity against human ECV304 cells after 72 hrs by MTT assay. Type of series: cell-based, ECV-304. The settings on record: Homo sapiens, ECV-304, 72 h; read-out: IC50. An outline of the steps:
(§3)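 MTT assay. Cells seeded at 5000-10 000 per well and incubated at 37 °C in CO₂ with compound at 1-100 µg/mL in triplicate wells for 72 h, then MTT added. Absorbance read at 540 nm; % cytotoxicity = 100 × (1 − treated/control). IC50 obtained by nonlinear regression; NA means IC50 above 100 µg/mL.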

Another series concerns L132. The series can be described thus: Cytotoxicity against human L132 cells after 72 hrs by MTT assay. The class given is cell-based. To be noted: Homo sapiens, L132, 72 h; read-out: IC50. An outline of the steps: as §3
For orientation: Tetrazolium assays rely on reduction of a dye to a coloured formazan, in cell work by metabolically active cells.

Series [6] relates to ECV-304. The series can be described thus: Enhanced mitotic arrest in human ECV304 cells assessed as accumulation at G2/M phase at 1 uM after 24 hrs relative to control. Type of series: functional. In short, it runs like this: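 ECV304 at 1.5 × 10⁶ cells per 90 mm dish in DMEM with 10% FCS overnight, then 1 µM for 24 h in fresh medium. Cells trypsinised, fixed in ice-cold 70% ethanol, treated with trypsin inhibitor and RNase, and stained with propidium iodide in the dark at 4-10 °C for 1 h. Flow cytometry with low gate at 10% of the G1 peak; G1 and G2/M fractions against untreated control.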

The test system of another series is KB. The series can be described thus: Cytotoxicity against human KB cells after 72 hrs by MTT assay. Type of series: cell-based. To be noted: Homo sapiens, KB, 72 h; read-out: IC50. An outline of the steps:
as §3

The next series concerns DU-145. The series can be described thus: Cytotoxicity against human DU145 cells after 72 hrs by MTT assay. The class given is cell-based. To be noted: Homo sapiens, DU-145, 72 h; read-out: IC50. In short, it runs like this:
as §3

Series [7] in a line: AUC in iv dosed Swiss Albino mouse plasma. The class given is ADME, organism-based. In short, it runs like this: as §1
Series [8] is described as follows: Antitumor activity in primary tumor colon xenografted Balb/C athymic nude mouse assessed as decreased tumor volume at 20 mg/kg, iv on day 22 relative to control. The class given is functional, Homo sapiens. More on the design: scale not given: the % may be the effect or the level left. An outline of the steps:
(§4)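 PTC colon tumour cells (15 × 10⁶ cells/100 µL) inoculated subcutaneously in Balb/c athymic nude mice aged 6-8 weeks, about 20 g; 3 animals per group. Dosing began at about 500 mm³: 20 mg/kg i.v. once daily for 14 days, cosolvent formulation diluted in 5% dextrose; controls received vehicle. Caliper volume W×W×L×0.4 every fourth day; regression = (1 − treated/control volume) × 100; Dunnett comparison, p < 0.05.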

Another series deals with Mus musculus. The series can be described thus: Volume of distribution in iv dosed Swiss Albino mouse plasma. Type of series: ADME, organism-based. The settings on record: in vivo. In short, it runs like this:
as §1

A short description of series [9]: Cmax in iv dosed Swiss Albino mouse plasma. The arrangement: route intravenous. Type of series: ADME, organism-based. An outline of the steps: as §1
The test system of another series is MIA PaCa-2. The series can be described thus: Cytotoxicity against human MiaPaCa2 cells after 72 hrs by MTT assay. Type of series: cell-based. The settings on record: Homo sapiens, MIA PaCa-2, 72 h; read-out: IC50. An outline of the steps: as §3
A further series deals with Homo sapiens. The series can be described thus: Antitumor activity in primary tumor colon xenografted Balb/C athymic nude mouse assessed as decreased tumor volume at 20 mg/kg, iv on day 19. Type of series: functional, organism-based. More on the design: dose 20 mg/kg. An outline of the steps: as §4
The nature of series [10]: Half life in iv dosed Swiss Albino mouse plasma. The class given is ADME, organism-based. In short, it runs like this:
as §1

The nature of series [11]: Cytotoxicity against human primary tumor colon cells. The class given is cell-based.
Series [12] is described as follows: Cytotoxicity against human Hep2 cells after 72 hrs by MTT assay. To be noted: Homo sapiens, HEp-2, 72 h; read-out: IC50. Type of series: cell-based, HEp-2. An outline of the steps:
as §3

Series [13] concerns ECV-304. The series can be described thus: Apoptosis in strongly adherent human ECV304 cells at 10 nM assessed as DNA fragmentation. Type of series: functional, cell-based. In short, it runs like this:
as §2

Series [14] can be described thus: Inhibition of tubulin polymerization in bovine brain. More on the design: species or system Bos taurus. In short, it runs like this: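 Compounds were added from DMSO stocks, with final DMSO below 0.4%. A340 was read every 60 s, and the area under the curve was taken as polymer amount, with the control set to 100%. IC50 is the concentration giving 50% inhibition.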

In series [15] the test system is ECV-304. The series can be described thus: Apoptosis in strongly adherent human ECV304 cells at 100 nM assessed as DNA fragmentation. Type of series: functional, cell-based. An outline of the steps: as §2
A short description of series [16]: Clearance in iv dosed Swiss Albino mouse plasma. The class given is ADME, organism-based. In short, it runs like this: as §1
Series [17] can be described thus: Cytotoxicity against human PA1 cells after 72 hrs by MTT assay. The class given is cell-based, PA-1. The settings on record: Homo sapiens, PA-1, 72 h; read-out: IC50. An outline of the steps:
as §3

For another series, the system named is HT-29. The series can be described thus: Cytotoxicity against human HT29 cells after 72 hrs by MTT assay. Type of series: cell-based. To be noted: Homo sapiens, HT-29, 72 h; read-out: IC50. An outline of the steps:
as §3

Another series relates to HEK293. The series can be described thus: Cytotoxicity against human HEK293 cells after 72 hrs by MTT assay. The class given is cell-based. To be noted: Homo sapiens, HEK293, 72 h; read-out: IC50. An outline of the steps:
as §3

As a reminder, the MRT is a mean duration of stay, worked out from the concentration-time curve. In general, solubility refers to the dissolved amount per volume that the medium holds. As usually defined, the IC50 is the concentration that inhibits the measured activity by half. In general, AUC refers to concentration integrated over time. As usually defined, the Vdss is the apparent volume that relates the amount in the body to the concentration in plasma or blood. A word on the Cmax: it is the maximum level reached in the sampled fluid or tissue. In general, half-life refers to the time in which the quantity being followed falls by half. The term clearance denotes the volume of plasma or blood freed of the substance per unit of time. Turning to `COc1ccc(C2=C(c3cc(OC)c(OC)c(OC)c3)/C(=N\O)C(O)C2)cc1` (stereo unspecified), the mean residence time MRT in series [1] was 31.8 min. Further, the outcome in the series with ECV-304 [2], in the series on ECV-304 [13] and with ECV-304 [15] was inactive. Further, in series [3], the solubility came to 360 µM (≈ 139 µg/mL). For the same molecule, the Activity entry in the series on ECV-304 [4] was “Dose-dependent effect”; in the series with ECV-304 [6], 59%; in [8] it was 45.8%. The IC50 in series [5] was below 1 µg/mL; with L132, below 1 µg/mL; in the series on KB it was below 1 µg/mL; with DU-145 it was above 100 µg/mL; with MIA PaCa-2 it was below 1 µg/mL; in series [11] it was 0.271 µg/mL (≈ 0.703 µM). Further, the IC50 in series [12] was below 1 µg/mL; in series [14], 1750 nM; in series [17], below 1 µg/mL; in the series with HT-29 it was below 1 µg/mL; in the series with HEK293, 4.2 µg/mL (≈ 10.9 µM). Further, in [7], the AUC was 3840 ng·h/mL. The Vdss in the series with Mus musculus stood at 46.56 mL. The molecule also came in with a Cmax in series [9] of 7050 ng/mL. The outcome in the series with Homo sapiens was Active. In addition, the half-life in series [10] was 28.2 min. The molecule also showed a clearance in [16] of 1.15 mL/min.
In turn, `COc1ccc(/C=C\c2cc(OC)c(OC)c(OC)c2)cc1O` [COMBRETASTATIN A4] gave an MRT in series [1] of 9 min. Further, the result in the series on ECV-304 [2], in the series with ECV-304 [13] and in the series on ECV-304 [15] was inactive. The amount in solution in series [3] (solubility) came to 123 µM (≈ 38.8 µg/mL). Moreover, the IC50 in series [5] was below 1 µg/mL; with L132, below 1 µg/mL; with KB, below 1 µg/mL; in the series on DU-145, 57 µg/mL (≈ 180 µM); with MIA PaCa-2 it was below 1 µg/mL; in series [12], 5 µg/mL (≈ 15.8 µM). Also, the IC50 in [14] is 980 nM; in series [17], below 1 µg/mL; in the series on HT-29, 5 µg/mL (≈ 15.8 µM); in the series on HEK293, 5.7 µg/mL (≈ 18 µM). Moreover, the Activity in the series on ECV-304 [6] turned out to be 41%. Moreover, in series [7], the AUC came out at 920 ng·h/mL. This molecule registered a Vdss with Mus musculus of 80.82 mL. Also, the highest level in series [9] (Cmax) was 3830 ng/mL. In addition, in [10], the half-life was 11.4 min. This molecule also had a clearance in series [16] of 4.86 mL/min.
For the molecule `COc1ccc(C2=C(c3cc(OC)c(OC)c(OC)c3)C(=O)C(O)C2)cc1Cl` (stereo unspecified), the IC50 is 20 µg/mL (≈ 49.4 µM) in series [5]; below 1 µg/mL in the series on L132; 2.5 µg/mL (≈ 6.18 µM) in the series with KB; 40 µg/mL (≈ 98.8 µM) in the series on DU-145; above 100 µg/mL in the series with MIA PaCa-2; below 1 µg/mL in series [12]. Further, the IC50 in [17] was above 100 µg/mL; in the series with HT-29, below 1 µg/mL; with HEK293, above 100 µg/mL.
As for `COc1ccc(C2=C(c3cc(OC)c(OC)c(OC)c3)/C(=N\O)C(O)C2)cc1Cl` (stereo unspecified), the IC50 in [5] was 18.5 µg/mL (≈ 44.1 µM); with L132, below 1 µg/mL; in the series on KB it was 9.8 µg/mL (≈ 23.3 µM); in the series with DU-145, 16 µg/mL (≈ 38.1 µM); in the series with MIA PaCa-2, 33 µg/mL (≈ 78.6 µM); in [12] it was below 1 µg/mL. The IC50 was above 100 µg/mL in series [17], below 1 µg/mL in the series on HT-29 and 50 µg/mL (≈ 119 µM) with HEK293.
Regarding `C=CCOc1cc(C2=C(c3cc(OC)c(OC)c(OC)c3)C(=O)C(O)C2)ccc1OC` (stereo unspecified), the IC50 (in series [5]; in the series with L132; in the series with KB; with DU-145; in the series on MIA PaCa-2; in series [12]) was above 100 µg/mL in each case. Moreover, the IC50 (in [17]; in the series on HT-29; in the series on HEK293) was above 100 µg/mL in each case.
In the case of `COc1ccc(C2=C(c3cc(OC)c(OC)c(OC)c3)C(=O)C(O)C2)cc1` (stereo unspecified), the result with ECV-304 [2], in the series with ECV-304 [13] and in the series with ECV-304 [15] was inactive. Moreover, the Activity entry in the series on ECV-304 [4] was “Dose-dependent effect”; in the series on ECV-304 [6], 54%. For the same molecule, the IC50 in series [5] is below 1 µg/mL; with L132 it was below 1 µg/mL; in the series on KB, below 1 µg/mL; in the series on DU-145, above 100 µg/mL; with MIA PaCa-2, below 1 µg/mL; in series [12] it was below 1 µg/mL. Besides, the IC50 is below 1 µg/mL in series [17], below 1 µg/mL with HT-29 and 6.3 µg/mL (≈ 17 µM) in the series with HEK293.
For `COc1cc(C2=C(c3ccccc3)C(O[Si](C)(C)C(C)(C)C)CC2=O)cc(OC)c1OC` (stereo unspecified), the IC50 (in series [5]; with L132; with KB; with DU-145; with MIA PaCa-2; in series [12]) was above 100 µg/mL in each case. Besides, the IC50 (in series [17]; in the series on HT-29; in the series on HEK293) was above 100 µg/mL each time.
